Test results as given in paper PMC3206492 (Journal of the American Chemical Society, 2011).

The substances below were run on PBP1b (assay: In vitro PBP1b transglycosylase assay). Settings: peptide up to 200 μM.
Assay type: biochemical, Escherichia coli
Method in brief: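 E. coli PBP1b glycan polymerization with heptaprenyl lipid II substrate at 4 μM, run with and without test peptide. Peptidoglycan formation was monitored, and IC50 is the peptide concentration giving half-maximal inhibition of PBP1b activity.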

Substance	inhibition of lipid II polymerization at concentrations up to 200 μM
epilancin 15X	did not demonstrate any inhibitory activity
lactocin S	did not demonstrate any inhibitory activity
sublancin	did not inhibit
